Reference: ChEMBL document CHEMBL4373697, “Cyclization of RGD Peptides by Suzuki-Miyaura Cross-Coupling” (J Med Chem, 2019)

Key:
Integrin alpha-5/beta-1 = Integrin alpha-5/beta-1 (Homo sapiens, UniProt P05556+P08648); experiment: Inhibition of human fibronectin binding to human integrin alpha5beta1 incubated for 1 hr by ELISA; assay type: protein-complex assay
Integrin alpha-V/beta-3 [1] = target: T1, Integrin alpha-V/beta-3 (Homo sapiens, UniProt P05106+P06756); experiment: Binding affinity to integrin alphavbeta3 receptor in human WM115 cells assessed as inhibition of cell adhesion to vitronectin after 0.5 hr by fluorescence assay; assay type: cell-based
T1 sequence (P05106 27-788 limits assumed): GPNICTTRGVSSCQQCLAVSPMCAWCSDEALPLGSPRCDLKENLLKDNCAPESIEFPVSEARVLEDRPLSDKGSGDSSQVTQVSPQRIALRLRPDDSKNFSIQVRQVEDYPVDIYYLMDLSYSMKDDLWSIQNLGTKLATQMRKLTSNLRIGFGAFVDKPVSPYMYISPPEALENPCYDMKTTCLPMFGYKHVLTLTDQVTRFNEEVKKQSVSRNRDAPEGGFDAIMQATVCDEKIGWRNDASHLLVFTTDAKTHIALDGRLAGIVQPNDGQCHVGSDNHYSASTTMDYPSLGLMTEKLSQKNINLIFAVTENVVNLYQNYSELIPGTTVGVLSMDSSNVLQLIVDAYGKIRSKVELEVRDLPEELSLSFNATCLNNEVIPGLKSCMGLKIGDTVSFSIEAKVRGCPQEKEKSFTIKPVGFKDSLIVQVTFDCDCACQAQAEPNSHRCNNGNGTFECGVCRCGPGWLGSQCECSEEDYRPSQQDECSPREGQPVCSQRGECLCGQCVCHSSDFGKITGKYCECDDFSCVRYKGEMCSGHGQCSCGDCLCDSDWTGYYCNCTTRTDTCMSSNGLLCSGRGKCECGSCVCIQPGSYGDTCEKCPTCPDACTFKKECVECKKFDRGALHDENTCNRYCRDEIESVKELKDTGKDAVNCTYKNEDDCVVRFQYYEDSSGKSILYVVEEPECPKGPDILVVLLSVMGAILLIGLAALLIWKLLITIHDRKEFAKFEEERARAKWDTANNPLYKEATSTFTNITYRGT
T1 sequence (P06756 31-889 limits assumed): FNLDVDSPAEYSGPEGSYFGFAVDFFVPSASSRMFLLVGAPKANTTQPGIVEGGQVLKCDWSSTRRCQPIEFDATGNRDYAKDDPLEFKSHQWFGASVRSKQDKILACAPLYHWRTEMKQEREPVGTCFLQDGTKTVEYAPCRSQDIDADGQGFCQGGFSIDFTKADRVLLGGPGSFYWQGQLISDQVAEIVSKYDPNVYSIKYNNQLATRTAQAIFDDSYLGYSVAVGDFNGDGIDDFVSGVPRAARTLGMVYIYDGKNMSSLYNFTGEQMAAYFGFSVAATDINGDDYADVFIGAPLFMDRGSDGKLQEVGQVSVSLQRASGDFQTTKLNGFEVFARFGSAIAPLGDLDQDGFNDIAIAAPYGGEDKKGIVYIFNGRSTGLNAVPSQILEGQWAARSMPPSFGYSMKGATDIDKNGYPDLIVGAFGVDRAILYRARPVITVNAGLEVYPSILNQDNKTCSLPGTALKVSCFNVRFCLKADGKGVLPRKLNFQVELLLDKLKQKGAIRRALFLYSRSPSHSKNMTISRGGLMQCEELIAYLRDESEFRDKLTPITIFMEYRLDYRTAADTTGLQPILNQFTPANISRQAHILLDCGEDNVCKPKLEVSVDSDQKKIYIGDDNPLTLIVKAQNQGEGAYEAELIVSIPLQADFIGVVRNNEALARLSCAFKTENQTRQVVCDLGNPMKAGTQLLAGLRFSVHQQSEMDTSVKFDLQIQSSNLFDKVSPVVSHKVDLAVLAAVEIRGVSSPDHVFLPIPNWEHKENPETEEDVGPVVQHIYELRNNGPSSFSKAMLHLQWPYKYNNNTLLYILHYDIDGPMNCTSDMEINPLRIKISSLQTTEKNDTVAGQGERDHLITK
T1 sequence (P06756 891-1048 limits assumed): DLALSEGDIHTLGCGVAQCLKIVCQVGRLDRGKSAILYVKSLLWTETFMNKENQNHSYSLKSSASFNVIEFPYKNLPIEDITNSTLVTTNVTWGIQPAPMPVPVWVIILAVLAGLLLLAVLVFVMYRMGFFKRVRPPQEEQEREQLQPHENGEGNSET

Integrin alpha-V/beta-3 [2] = target: T1, Integrin alpha-V/beta-3; experiment: Inhibition of human vitronectin binding to human integrin alphavbeta3 receptor after 1 hr by ELISA; assay type: protein-complex assay
[3] = target: Integrin alpha-IIb/beta-3 (Homo sapiens, UniProt P05106+P08514); experiment: Inhibition of human fibronectin binding to human Integrin alpha2b beta3 receptor incubated for 1 hr by ELISA; assay type: protein-complex assay
Integrin alpha-IIb/beta-3, sequence (P05106 27-788 limits assumed): as the sequence (P05106 27-788 limits assumed) above
Integrin alpha-IIb/beta-3, sequence (P08514 32-887 limits assumed): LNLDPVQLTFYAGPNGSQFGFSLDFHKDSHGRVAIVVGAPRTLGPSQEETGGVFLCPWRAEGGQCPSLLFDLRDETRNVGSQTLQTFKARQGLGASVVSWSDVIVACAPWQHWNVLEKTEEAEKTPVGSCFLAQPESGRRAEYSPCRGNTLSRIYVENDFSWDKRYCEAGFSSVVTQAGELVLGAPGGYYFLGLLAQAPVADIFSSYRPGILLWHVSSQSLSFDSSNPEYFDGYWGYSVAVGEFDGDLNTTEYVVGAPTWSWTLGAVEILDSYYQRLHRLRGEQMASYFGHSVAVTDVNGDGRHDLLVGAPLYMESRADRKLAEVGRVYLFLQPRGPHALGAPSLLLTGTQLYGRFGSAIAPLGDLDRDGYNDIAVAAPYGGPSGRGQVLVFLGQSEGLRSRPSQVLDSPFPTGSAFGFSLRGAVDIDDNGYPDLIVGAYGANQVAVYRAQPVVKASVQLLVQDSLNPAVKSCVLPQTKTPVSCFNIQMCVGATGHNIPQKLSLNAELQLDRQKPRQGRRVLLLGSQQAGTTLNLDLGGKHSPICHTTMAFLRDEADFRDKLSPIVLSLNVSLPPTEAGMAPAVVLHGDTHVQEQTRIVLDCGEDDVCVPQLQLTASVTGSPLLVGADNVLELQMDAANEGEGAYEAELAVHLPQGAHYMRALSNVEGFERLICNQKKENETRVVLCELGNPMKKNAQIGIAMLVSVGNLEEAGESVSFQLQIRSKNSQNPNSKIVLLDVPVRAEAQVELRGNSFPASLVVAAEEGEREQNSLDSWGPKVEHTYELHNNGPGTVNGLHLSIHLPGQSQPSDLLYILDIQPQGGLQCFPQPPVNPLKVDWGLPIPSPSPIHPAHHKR
Integrin alpha-IIb/beta-3, sequence (P08514 891-1039 limits assumed): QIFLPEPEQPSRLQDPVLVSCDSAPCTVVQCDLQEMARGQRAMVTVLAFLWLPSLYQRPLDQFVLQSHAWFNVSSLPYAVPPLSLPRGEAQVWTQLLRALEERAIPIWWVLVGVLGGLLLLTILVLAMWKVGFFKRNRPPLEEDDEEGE

[4] = Half-life in human plasma at 500 uM incubated for 24 hrs and measured up to 24 hrs by LC-MS analysis; assay type: ADME, cell-free
How it was run: (§1)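 Compound from DMSO stock (final DMSO ≤1%) in human citrate plasma, pH 7.5, incubated at 37 °C, 400 rpm, for 24 h. Aliquots were taken at 0, 1, 3, 6, 8 and 24 h and quenched with cold acetonitrile containing warfarin (50 µM final) as internal standard, then centrifuged. Supernatant was run by LC-MS; UV peak area was compared with the internal standard.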

[5] = Half-life in human plasma at 250 uM incubated for 24 hrs and measured up to 24 hrs by LC-MS analysis; assay type: ADME, cell-free; how it was run: as §1

Integrin alpha-5/beta-1, sequence (P05556 21-798 limits assumed): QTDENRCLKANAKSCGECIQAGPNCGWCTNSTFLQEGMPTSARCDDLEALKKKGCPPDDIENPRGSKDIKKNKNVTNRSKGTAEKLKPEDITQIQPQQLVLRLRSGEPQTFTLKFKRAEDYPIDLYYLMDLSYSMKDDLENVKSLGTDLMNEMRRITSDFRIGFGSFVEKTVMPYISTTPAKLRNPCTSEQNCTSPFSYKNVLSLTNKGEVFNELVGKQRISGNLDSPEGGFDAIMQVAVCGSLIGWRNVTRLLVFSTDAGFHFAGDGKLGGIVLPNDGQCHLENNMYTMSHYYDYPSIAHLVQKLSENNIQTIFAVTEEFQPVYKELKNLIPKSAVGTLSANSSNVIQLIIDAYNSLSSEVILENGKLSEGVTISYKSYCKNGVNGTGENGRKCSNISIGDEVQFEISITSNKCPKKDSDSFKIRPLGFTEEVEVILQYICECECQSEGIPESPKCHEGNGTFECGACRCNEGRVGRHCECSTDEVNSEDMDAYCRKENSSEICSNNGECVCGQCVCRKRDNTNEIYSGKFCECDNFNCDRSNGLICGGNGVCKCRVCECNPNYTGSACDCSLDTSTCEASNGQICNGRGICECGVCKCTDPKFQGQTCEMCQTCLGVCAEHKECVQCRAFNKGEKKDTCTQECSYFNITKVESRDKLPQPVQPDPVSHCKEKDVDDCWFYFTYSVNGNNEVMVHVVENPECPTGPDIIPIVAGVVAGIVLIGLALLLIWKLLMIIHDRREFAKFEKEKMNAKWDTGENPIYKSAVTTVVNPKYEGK
Integrin alpha-5/beta-1, sequence (P08648 42-894 limits assumed): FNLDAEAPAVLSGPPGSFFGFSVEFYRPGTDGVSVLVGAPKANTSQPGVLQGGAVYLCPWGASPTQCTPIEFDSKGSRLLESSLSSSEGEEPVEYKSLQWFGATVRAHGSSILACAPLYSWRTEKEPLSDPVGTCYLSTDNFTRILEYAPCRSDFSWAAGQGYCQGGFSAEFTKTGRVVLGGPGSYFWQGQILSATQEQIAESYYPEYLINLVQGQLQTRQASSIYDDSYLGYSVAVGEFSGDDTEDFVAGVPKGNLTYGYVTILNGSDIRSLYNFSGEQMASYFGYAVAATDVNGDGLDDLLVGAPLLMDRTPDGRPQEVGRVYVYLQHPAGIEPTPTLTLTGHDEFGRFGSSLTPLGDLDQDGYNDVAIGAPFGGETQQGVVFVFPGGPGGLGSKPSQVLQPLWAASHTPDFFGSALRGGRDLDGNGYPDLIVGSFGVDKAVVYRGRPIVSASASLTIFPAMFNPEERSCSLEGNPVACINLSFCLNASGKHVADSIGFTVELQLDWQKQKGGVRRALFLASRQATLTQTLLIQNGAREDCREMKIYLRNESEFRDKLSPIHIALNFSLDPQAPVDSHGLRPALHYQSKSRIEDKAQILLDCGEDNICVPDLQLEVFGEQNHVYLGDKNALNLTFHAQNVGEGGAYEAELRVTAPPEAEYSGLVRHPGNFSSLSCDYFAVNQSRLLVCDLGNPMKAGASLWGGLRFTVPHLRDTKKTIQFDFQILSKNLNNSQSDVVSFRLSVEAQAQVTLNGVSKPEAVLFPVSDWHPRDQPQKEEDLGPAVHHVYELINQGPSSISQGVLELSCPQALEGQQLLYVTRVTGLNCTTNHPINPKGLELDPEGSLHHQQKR
Integrin alpha-5/beta-1, sequence (P08648 895-1049 limits assumed): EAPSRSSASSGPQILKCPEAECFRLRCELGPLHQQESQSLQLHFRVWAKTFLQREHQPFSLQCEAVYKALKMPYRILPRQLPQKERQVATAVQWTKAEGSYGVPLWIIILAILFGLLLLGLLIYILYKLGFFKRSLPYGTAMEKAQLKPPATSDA

| SMILES | IC50 (Integrin alpha-5/beta-1) [µM] | IC50 (Integrin alpha-V/beta-3 [1]) [µM] | IC50 (Integrin alpha-V/beta-3 [2]) [µM] | IC50 [3] [µM] | half-life at 500 µM [4] [min] | half-life at 250 µM [5] [min] |
| --- | --- | --- | --- | --- | --- | --- |
| CN1C(=O)[C@H](Cc2ccccc2)NC(=O)[C@H](CC(=O)O)NC(=O)CNC(=O)[C@H](CCCNC(=N)N)NC(=O)CCCCCc2cccc3c(c[nH]c23)C[C@@H]1C(N)=O | 0.419 | > 500 | 0.0389 |  |  |  |
| CN1C(=O)[C@H](Cc2ccccc2)NC(=O)[C@H](CC(=O)O)NC(=O)CNC(=O)[C@H](CCCNC(=N)N)NC(=O)c2ccccc2-c2cccc3c(c[nH]c23)C[C@@H]1C(N)=O | 0.00192 | 158 | 0.0646 |  |  |  |
| N=C(N)NCCC[C@@H]1NC(=O)c2cccc(c2)-c2cccc3c(c[nH]c23)C[C@@H](C(N)=O)NC(=O)[C@@H](Cc2ccccc2)NC(=O)[C@H](CC(=O)O)NC(=O)CNC1=O | 0.983 | > 500 | 0.065 |  |  |  |
| CN1C(=O)[C@H](Cc2ccccc2)NC(=O)[C@H](CC(=O)O)NC(=O)CNC(=O)[C@H](CCCNC(=N)N)NC(=O)CCCCc2cccc3c(c[nH]c23)C[C@@H]1C(N)=O | 0.563 | > 500 | 0.0362 |  |  |  |
| CN1C(=O)[C@H](Cc2ccccc2)NC(=O)[C@H](CC(=O)O)NC(=O)CNC(=O)[C@H](CCCNC(=N)N)NC(=O)CCc2cccc3c(c[nH]c23)C[C@@H]1C(N)=O | 0.325 | 250 | 0.0128 | 5.03 |  |  |
| N=C(N)NCCC[C@@H]1NC(=O)c2ccc(cc2)-c2cccc3c(c[nH]c23)C[C@H](C(N)=O)NC(=O)[C@H](CC(=O)O)NC(=O)CNC1=O | 5.94 | > 500 | 0.0413 | > 10 |  |  |
| N=C(N)NCCC[C@@H]1NC(=O)c2ccc(cc2)-c2cccc3c(c[nH]c23)C[C@@H](C(N)=O)NC(=O)[C@H](CC(=O)O)NC(=O)CNC1=O | 3.66 | > 500 | 0.491 |  |  |  |
| CN1C(=O)[C@H](Cc2ccccc2)NC(=O)[C@H](CC(=O)O)NC(=O)CNC(=O)[C@H](CCCNC(=N)N)NC(=O)c2cccc(c2)-c2cccc3c(c[nH]c23)C[C@@H]1C(N)=O | 0.547 | 9.4 | 0.0054 to 0.0139 | 5.8 | > 1440 |  |
| CN1C(=O)[C@H](Cc2ccccc2)NC(=O)[C@H](CC(=O)O)NC(=O)CNC(=O)[C@H](CCCNC(=N)N)NC(=O)c2ccc(cc2)-c2ccc3c(c[nH]c3c2)C[C@@H]1C(N)=O | 2.72 | 244 | 0.0149 | > 10 |  |  |
| N=C(N)NCCC[C@@H]1NC(=O)c2ccc(cc2)-c2cccc3c(c[nH]c23)C[C@H](C(N)=O)NC(=O)[C@H](Cc2ccccc2)NC(=O)[C@H](CC(=O)O)NC(=O)CNC1=O | 9.29 | 51 | 0.0177 | > 10 |  |  |

Other lines, results leading:

| IC50 (Integrin alpha-5/beta-1) [µM] | IC50 (Integrin alpha-V/beta-3 [1]) [µM] | IC50 (Integrin alpha-V/beta-3 [2]) [µM] | IC50 [3] [µM] | half-life at 500 µM [4] [min] | half-life at 250 µM [5] [min] | SMILES |
| --- | --- | --- | --- | --- | --- | --- |
| > 10 | > 500 | 0.537 |  |  |  | CN1C(=O)[C@H](CC(=O)O)NC(=O)CNC(=O)[C@H](CCCNC(=N)N)NC(=O)c2ccc(cc2)-c2cccc3c(c[nH]c23)C[C@@H]1C(N)=O |
| > 10 | > 500 | 0.239 |  |  |  | CN1C(=O)[C@H](CC(=O)O)NC(=O)CNC(=O)[C@H](CCCNC(=N)N)NC(=O)c2ccc(cc2)-c2cccc3c(c[nH]c23)C[C@H]1C(N)=O |
| 5.67 | > 500 | 0.579 |  |  |  | N=C(N)NCCC[C@@H]1NC(=O)c2ccc(cc2)-c2cccc3c(c[nH]c23)C[C@@H](C(N)=O)NC(=O)[C@@H](Cc2ccccc2)NC(=O)[C@H](CC(=O)O)NC(=O)CNC1=O |
| 0.154 | > 500 | 0.034 |  |  |  | CN1C(=O)[C@H](Cc2ccccc2)NC(=O)[C@H](CC(=O)O)NC(=O)CNC(=O)[C@H](CCCNC(=N)N)NC(=O)CCCc2cccc3c(c[nH]c23)C[C@@H]1C(N)=O |
| 0.835 | 11.1 | 0.023 | > 10 |  |  | CN1C(=O)[C@H](Cc2ccccc2)NC(=O)[C@H](CC(=O)O)NC(=O)CNC(=O)[C@H](CCCNC(=N)N)NC(=O)c2ccc(cc2)-c2cccc3c(c[nH]c23)C[C@@H]1C(N)=O |
| 2.16 | > 500 | 0.0952 |  |  |  | CN1C(=O)[C@@H](Cc2ccccc2)NC(=O)[C@H](CC(=O)O)NC(=O)CNC(=O)[C@H](CCCNC(=N)N)NC(=O)c2ccc(cc2)-c2cccc3c(c[nH]c23)C[C@H]1C(N)=O |
| 8.03 | > 500 | 0.019 |  |  |  | N=C(N)NCCC[C@@H]1NC(=O)c2cccc(c2)-c2cccc3c(c[nH]c23)C[C@@H](C(N)=O)NC(=O)[C@H](CC(=O)O)NC(=O)CNC1=O |
|  |  |  |  |  | 30 | CCN(CC)CCOC(=O)c1ccc(N)cc1 [PROCAINE] |
| > 10 | 310 | 0.0592 |  |  |  | N=C(N)NCCC[C@@H]1NC(=O)c2ccc(cc2)-c2ccc3c(c[nH]c3c2)C[C@H](C(N)=O)NC(=O)[C@H](Cc2ccccc2)NC(=O)[C@H](CC(=O)O)NC(=O)CNC1=O |
